Measurements from ChEMBL document CHEMBL1127679, “6H-pyrazolo[4,5,1-de]acridin-6-ones as a novel class of antitumor agents. Synthesis and biological activity” (J Med Chem, 1994).

What was measured:
[1] = biological target: Nucleic Acid; test: Relative affinity for DNA binding; assay type: nucleic-acid assay
[2] = organism: Mus musculus; test: %T/C value measured in antitumor activity using murine P388 leukemia cells; assay type: functional
In short: (§1)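 Mice inoculated ip with P388 leukemia cells or the adriamycin-resistant subline P388/ADM. Drug activity expressed as T/C (%), i.e. mean survival days of the treated group over those of the control group, followed for 60 days. T/C >130% taken as significant. Optimal dose reported in mg/kg per injection.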

[3] = organism: Mus musculus; test: Compound evaluated for optimal dose per injection against murine P388 leukemia cells; assay type: functional; in short: as §1
[4] = organism: Mus musculus; test: %T/C value measured in antitumor activity using murine sarcoma 180 cells; assay type: functional
In short: (§2)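 Sarcoma 180 cells inoculated sc in mice. Drugs tested for antitumor activity, with the optimal dose given in mg/kg per injection. Activity expressed as treated versus control (T/C) value, and T/C <50% taken as effective.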

[5] = organism: Mus musculus; test: %T/C value measured in antitumor activity using murine P388/ADM cells.; assay type: functional; in short: as §1
[6] = tested on: Mus musculus; test: Compound evaluated for optimal dose (mg/kg) per injection against murine P388 leukemia cells; assay type: functional; in short: as §1
[7] = organism: Mus musculus; test: Compound evaluated for optimal dose per injection against adriamycin resistant murine cell line (P388/ADM cells); assay type: functional; in short: as §1
[8] = organism: Mus musculus; test: Compound evaluated for optimal dose per injection against murine sarcoma 180 cells; assay type: functional; in short: as §2
[9] = organism: Mus musculus; test: %T/C value measured in antitumor activity using murine P388/ADM cells; assay type: functional; in short: as §1
[10] = organism: Mus musculus; test: %T/C value measured in antitumor activity using murine sarcoma 180 tumor cells; assay type: functional; in short: as §2

Row | SMILES | IC50 [1] | T/C [2] | Optimal dose [3] | T/C [4] | T/C [5] | Optimal dose [6] | Optimal dose [7] | Optimal dose [8] | T/C [9] | T/C [10]
1 | CN(C)CCNCc1nn2c3cccc(O)c3c(=O)c3c(NCCN(C)C)ccc1c32 | 0.16 µM |  |  |  |  |  |  |  |  | 
2 | NCCNCc1nn2c3ccccc3c(=O)c3c(NCCN)ccc1c32 | 0.13 µM | 150% | 38 mg/kg |  |  |  |  |  |  | 
3 | NCCCNc1ccc2c(CN3CCOCC3)nn3c4cccc(O)c4c(=O)c1c23 | 0.89 µM | >278% |  | 33% | 115% | 13 mg/kg | 13 mg/kg | 13 mg/kg |  | 
4 | NCCNc1ccc2c(CNCCCCO)nn3c4cccc(O)c4c(=O)c1c23 | 0.17 µM | 146% |  |  |  | 3.1 mg/kg | 6.3 mg/kg |  | 126% | 
5 | CN(C)CCNCc1nn2c3ccccc3c(=O)c3c(NCCN(C)C)ccc1c32 | 0.26 µM |  |  |  |  |  |  |  |  | 
6 | NCCCCNc1ccc2c(CNCCO)nn3c4cccc(O)c4c(=O)c1c23 | 0.19 µM | 161% | 25 mg/kg |  |  |  | 50 mg/kg |  | 112% | 
7 | NCCNc1ccc2c(CNCCO)nn3c4cccc(O)c4c(=O)c1c23 | 0.14 µM | >222% | 1.6 mg/kg | 6% |  |  | 1.6 mg/kg | 6.3 mg/kg | 152% | 
8 | NCCCNc1ccc2c(CNCCO)nn3c4cccc(O)c4c(=O)c1c23 | 0.13 µM | >230% | 13 mg/kg |  |  |  | 6.3 mg/kg | 6 mg/kg | 156% | 21%
9 | CN(C)CCNc1ccc2c(CN(CCO)CCO)nn3c4cccc(O)c4c(=O)c1c23 | 0.42 µM | >286% |  |  | 134% | 25 mg/kg | 25 mg/kg | 13 mg/kg |  | 42%
10 | O=c1c2c(O)cccc2n2nc(CNCCO)c3ccc(NCCCO)c1c32 | 1.05 µM | 152% |  |  |  | 13 mg/kg | 50 mg/kg |  | 123% | 
11 | COc1cccc2c1c(=O)c1c(NCCN(C)C)ccc3c(CNCCN(C)C)nn2c31 | 0.16 µM |  |  |  |  |  |  |  |  | 
12 | CN(C)CCNc1ccc2c(CNCCO)nn3c4cccc(O)c4c(=O)c1c23 | 0.18 µM | >261% | 6.3 mg/kg |  |  |  | 3.1 mg/kg | 3.1 mg/kg | 144% | 9%
13 | NCCNCc1nn2c3cccc(O)c3c(=O)c3c(NCCN)ccc1c32 | 0.17 µM | >254% | 13 mg/kg |  |  |  | 13 mg/kg | 25 mg/kg | 138% | 12%
14 | NCCNc1ccc2c(CNCCCO)nn3c4cccc(O)c4c(=O)c1c23 | 0.14 µM | >181% |  |  |  | 3.1 mg/kg | 3.1 mg/kg |  | 146% | 
15 | CCNCc1nn2c3cccc(O)c3c(=O)c3c(NCCN(C)C)ccc1c32 | 0.11 µM | 196% | 3.1 mg/kg |  |  |  | 3.1 mg/kg |  | 126% | 
16 | O=c1c2c(O)cccc2n2nc(CNCCO)c3ccc(NCCNCCO)c1c32 | 0.14 µM | >208% |  |  |  | 3.1 mg/kg | 6.3 mg/kg | 12 mg/kg | 145% | 5%
17 | COc1cccc2c1c(=O)c1c(NCCN)ccc3c(CNCCN)nn2c31 | 0.18 µM | 139% |  |  |  | 25 mg/kg |  |  |  | 
18 | COc1cccc2c1C(=O)c1c(O)c3c(c(O)c1C2=O)C[C@@](O)(C(=O)CO)C[C@@H]3O[C@H]1C[C@H](N)[C@H](O)[C@H](C)O1 [DOXORUBICIN] |  | >254% |  | 31% | 116% | 7.5 mg/kg | 7.5 mg/kg | 7.5 mg/kg |  | 
